One assay is filed under the species Sus scrofa. Put plainly: Relaxant effect on PGF2-alpha precontracted pig coronary arteries. The assay is classed as functional. An outline of the steps: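 Porcine coronary arterial strips were equilibrated at 1 g resting tension. Intact endothelium was confirmed by 7 × 10^-9 M bradykinin relaxing strips precontracted with 50 mM KCl (final concentrations). Strips were then contracted with PGF2α, final 10^-6 M, and cumulative concentration–relaxation curves were built after a plateau. Relaxation was expressed as % of the PGF2α contraction. EC50 came from the log curve, mean ± SEM, n experiments.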

In assay [1] the target is T1, Phosphodiesterase 4A (Sus scrofa, UniProt O77823).
T1 sequence (O77823 whole entry): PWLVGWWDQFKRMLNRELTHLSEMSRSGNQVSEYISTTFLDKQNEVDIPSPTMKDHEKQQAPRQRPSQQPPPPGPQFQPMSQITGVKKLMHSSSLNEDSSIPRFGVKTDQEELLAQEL
Put plainly: Inhibition of cAMP specific phosphodiesterase from porcine coronary arteries. Particulars: in the assay text read “porcine aorta” for “porcine coronary arteries”. An outline of the steps:
(§1)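 Isozymes were separated from porcine aorta: type II (cGMP-stimulated), type III, and type IV (cAMP-specific). Each used [3H]cAMP at 1 μM as substrate. Compounds were tested in DMSO diluted in assay buffer over 10^-8 to 10^-4 M, with final DMSO below 0.4% (v/v). IC50 came from log concentration–inhibition curves (at least three points), as means ± SEM from at least three experiments.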

Assay [2] concerns the target T1, Phosphodiesterase 4A. Put plainly: Inhibition of cAMP specific phosphodiesterase from porcine aorta.
The target in a further assay is T2, Phosphodiesterase 3A (Sus scrofa, UniProt Q9XSW7).
T2 sequence (Q9XSW7 whole entry): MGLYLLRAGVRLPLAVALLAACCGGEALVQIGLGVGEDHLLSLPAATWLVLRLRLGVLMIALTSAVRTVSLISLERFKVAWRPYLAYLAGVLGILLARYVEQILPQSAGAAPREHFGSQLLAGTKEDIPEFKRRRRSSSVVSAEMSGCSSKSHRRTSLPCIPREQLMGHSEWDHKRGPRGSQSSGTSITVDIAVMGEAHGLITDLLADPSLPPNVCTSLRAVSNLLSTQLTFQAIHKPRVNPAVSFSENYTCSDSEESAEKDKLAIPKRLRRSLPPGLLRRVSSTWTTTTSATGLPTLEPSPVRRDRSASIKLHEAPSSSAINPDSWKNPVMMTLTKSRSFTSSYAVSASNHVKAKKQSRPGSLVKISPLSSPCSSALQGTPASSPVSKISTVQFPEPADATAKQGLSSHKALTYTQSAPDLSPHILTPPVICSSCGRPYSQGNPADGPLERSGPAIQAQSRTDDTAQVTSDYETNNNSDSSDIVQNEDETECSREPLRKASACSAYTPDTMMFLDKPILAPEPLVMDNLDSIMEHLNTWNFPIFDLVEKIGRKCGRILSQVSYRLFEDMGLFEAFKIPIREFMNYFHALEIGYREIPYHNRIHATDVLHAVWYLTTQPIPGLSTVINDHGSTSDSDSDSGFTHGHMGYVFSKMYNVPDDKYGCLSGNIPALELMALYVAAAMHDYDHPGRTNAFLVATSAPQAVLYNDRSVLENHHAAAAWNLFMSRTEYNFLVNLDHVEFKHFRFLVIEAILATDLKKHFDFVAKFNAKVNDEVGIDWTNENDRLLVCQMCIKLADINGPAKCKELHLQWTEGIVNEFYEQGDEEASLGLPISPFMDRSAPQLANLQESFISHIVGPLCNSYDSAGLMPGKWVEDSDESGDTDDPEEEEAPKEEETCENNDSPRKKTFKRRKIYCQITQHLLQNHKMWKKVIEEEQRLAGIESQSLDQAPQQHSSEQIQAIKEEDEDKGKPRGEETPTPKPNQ
Description: Inhibition of cGMP-inhibited phosphodiesterase from porcine coronary arteries. A digest of the protocol: as §1

Assay [3] addresses T1, Phosphodiesterase 4A. Put plainly: Inhibition of cAMP specific phosphodiesterase from porcine aorta. A digest of the protocol: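 PDE isozymes (types I–V) separated from porcine aorta. Substrate was [3H]cGMP for types I and V and [3H]cAMP for types II, III and IV, each at 1 μM. Test agents were dissolved in DMSO and diluted in assay buffer over 10^-8 to 10^-4 M, with final DMSO below 0.4% (v/v). IC50 was taken from the log concentration–inhibition curve (at least three points), mean ± SEM of at least three experiments.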

Where [4] appears, read: in the assay text read “porcine aorta” for “porcine coronary arteries”.

Molecule `COc1cc2c(NCc3ccc4c(c3)OCO4)ncnc2c(OC)c1OC` displayed an EC50 in the assay filed under Sus scrofa of 1.96 µM. Also, the 50% inhibitory concentration (IC50) at Phosphodiesterase 4A [1] was over 100 µM.

At Phosphodiesterase 4A [2], `Clc1cccc(Nc2nnc(-c3ccccc3)c3ccccc23)c1` came in with a 50% inhibitory concentration (IC50) of 37.2 µM.

Take `OCCN(CCO)c1nc(N2CCCCC2)c2nc(N(CCO)CCO)nc(N3CCCCC3)c2n1` [DIPYRIDAMOLE]: the concentration for half-maximal inhibition (IC50) is 6.4 µM on Phosphodiesterase 4A [1] and over 100 µM on Phosphodiesterase 3A (setting [4]).

Turning to `COc1ccc(Cc2nccc3cc(OC)c(OC)cc23)cc1OC` [PAPAVERINE], the IC50 against Phosphodiesterase 3A amounted to 0.62 µM; on Phosphodiesterase 4A [2], 1.7 µM.

As to `CCCOc1ccccc1-c1nc2nn[nH]c2c(=O)[nH]1` [ZAPRINAST], it took 4.75 µM to reach a half-maximal effect in the assay listed under Sus scrofa (EC50). Moreover, the half-maximal inhibitory concentration (IC50) was 79.6 µM against Phosphodiesterase 4A [3] and over 100 µM against Phosphodiesterase 3A (setting [4]).

Values taken from ChEMBL document CHEMBL1126916, “Cyclic GMP phosphodiesterase inhibitors. 1. The discovery of a novel potent inhibitor, 4-((3,4-(methylenedioxy)benzyl)amino)-6,7,8-trimethoxyquinazoline” (J Med Chem, 1993).
